“And” between values parts separate entries of the source, which are not always exact repeats. Equal entries are not always repeated.
Assays:
[1] = tested on: HEK-293T; assay: Multiplex assay against HEK293T; assay type: toxicity, cell-based; details: human
Method in brief: (§1)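 Live cells were stained at seeding with Hoechst33342, BioTracker Green Microtubule Cytoskeleton Dye, MitoTracker Red and Annexin V Alexa Fluor 680, then imaged on a CQ1 microscope at 37°C and 5% CO2 after compound addition. CellPathfinder machine-learning gating split cells into Hoechst high-intensity objects or normal cells. Normal cells were split into healthy, pyknosed or fragmented nuclei, and pyknosed cells into mitotic or apoptotic. Tubulin, mitochondrial-mass and membrane-permeability phenotypes are per cents of healthy-nucleus cells.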

[2] = tested on: U2OS; assay: Multiplex assay against U2OS; assay type: toxicity, cell-based; details: human; method in brief: as §1
[3] = 24 h, 10 µM, compound concentration 10 uM
[4] = 48 h, 1 µM, compound concentration 1 uM
[5] = 48 h, 10 µM, compound concentration 10 uM
[6] = 12 h, 1 µM, compound concentration 1 uM
[7] = 12 h, 10 µM, compound concentration 10 uM
[8] = 24 h, 1 µM, compound concentration 1 uM

## CCCC(CCC)C(=O)O [VALPROIC ACID]
[1]; [3]
  Population Fragmented Nuclei (%): 9% and 8%
  Population Healthy Nuclei (%): 81% and 86%
  Population Hoechst High Intensity Objects (%): 4% and 3%
  Population Membrane Permeable-Phenotype (%): 0%
  Population Mitochondria Different-Phenotype (%): 16% and 30%
  Population Mitotic Cells (%): 71% and 76%
  Population Normal (%): 95% and 96%
  Population Pyknosed Nuclei (%): 9% and 5%
  Population Tubulin-Different-Phenotype (%): 15% and 11%
  Total Cell Count: 649 and 593
[1]; [4]
  Population Apoptotic (%): 19% and 36%
  Population Fragmented Nuclei (%): 14% and 10%
  Population Healthy Nuclei (%): 78% and 81%
  Population Hoechst High Intensity Objects (%): 2% and 3%
  Population Membrane Permeable-Phenotype (%): 3% and 1%
  Population Mitochondria Different-Phenotype (%): 11% and 17%
  Population Mitotic Cells (%): 80% and 63%
  Population Normal (%): 97% and 96%
  Population Pyknosed Nuclei (%): 6% and 8%
  Population Tubulin-Different-Phenotype (%): 9% and 10%
  Total Cell Count: 1112 and 700
[1]; [5]
  Population Apoptotic (%): 21% and 27%
  Population Fragmented Nuclei (%): 15% and 13%
  Population Healthy Nuclei (%): 79% and 82%
  Population Hoechst High Intensity Objects (%): 3% and 1%
  Population Membrane Permeable-Phenotype (%): 1% and 2%
  Population Mitochondria Different-Phenotype (%): 11% and 12%
  Population Mitotic Cells (%): 78% and 72%
  Population Normal (%): 96% and 98%
  Population Pyknosed Nuclei (%): 5% and 4%
  Population Tubulin-Different-Phenotype (%): 9% and 6%
  Total Cell Count: 1088 and 947
[2]; [6]
  Population Apoptotic (%): 72% and 66%
  Population Fragmented Nuclei (%): 28% and 14%
  Population Healthy Nuclei (%): 63% and 77%
  Population Hoechst High Intensity Objects (%): 6% and 2%
  Population Membrane Permeable-Phenotype (%): 9% and 8%
  Population Mitochondria Different-Phenotype (%): 7% and 3%
  Population Mitotic Cells (%): 27% and 33%
  Population Normal (%): 93% and 97%
  Population Pyknosed Nuclei (%): 8%
  Population Tubulin-Different-Phenotype (%): 8% and 6%
[2]; [7]
  Population Apoptotic (%): 77% and 85%
  Population Fragmented Nuclei (%): 30% and 21%
  Population Healthy Nuclei (%): 66% and 70%
  Population Hoechst High Intensity Objects (%): 4% and 0%
  Population Membrane Permeable-Phenotype (%): 6% and 4%
  Population Mitochondria Different-Phenotype (%): 3% and 4%
  Population Mitotic Cells (%): 22% and 14%
  Population Normal (%): 95% and 100%
  Population Pyknosed Nuclei (%): 3% and 7%
  Population Tubulin-Different-Phenotype (%): 4%
[2]; [8]
  Population Apoptotic (%): 84% and 100%
  Population Fragmented Nuclei (%): 24% and 17%
  Population Healthy Nuclei (%): 66% and 74%
  Population Hoechst High Intensity Objects (%): 6% and 3%
  Population Membrane Permeable-Phenotype (%): 9%
  Population Mitochondria Different-Phenotype (%): 6% and 2%
  Population Mitotic Cells (%): 16% and 0%
  Population Normal (%): 93% and 96%
  Population Pyknosed Nuclei (%): 8%
  Population Tubulin-Different-Phenotype (%): 9% and 7%
[2]; [3]
  Population Apoptotic (%): 83% and 100%
  Population Fragmented Nuclei (%): 25% and 17%
  Population Healthy Nuclei (%): 71% and 78%
  Population Hoechst High Intensity Objects (%): 2% and 0%
  Population Membrane Permeable-Phenotype (%): 4% and 8%
  Population Mitochondria Different-Phenotype (%): 3% and 4%
  Population Mitotic Cells (%): 16% and 0%
  Population Normal (%): 97% and 100%
  Population Pyknosed Nuclei (%): 3% and 4%
  Population Tubulin-Different-Phenotype (%): 3% and 5%
[2]; [4]
  Population Apoptotic (%): 76% and 91%
  Population Fragmented Nuclei (%): 20% and 16%
  Population Healthy Nuclei (%): 69% and 72%
  Population Hoechst High Intensity Objects (%): 3%
  Population Membrane Permeable-Phenotype (%): 7% and 8%
  Population Mitochondria Different-Phenotype (%): 5%
  Population Mitotic Cells (%): 23% and 8%
  Population Normal (%): 96%
  Population Pyknosed Nuclei (%): 9% and 11%
  Population Tubulin-Different-Phenotype (%): 5% and 6%
[2]; [5]
  Population Apoptotic (%): 91% and 93%
  Population Fragmented Nuclei (%): 20%
  Population Healthy Nuclei (%): 71%
  Population Hoechst High Intensity Objects (%): 2% and 1%
  Population Membrane Permeable-Phenotype (%): 3% and 9%
  Population Mitochondria Different-Phenotype (%): 2%
  Population Mitotic Cells (%): 8% and 6%
  Population Normal (%): 97% and 98%
  Population Pyknosed Nuclei (%): 7%
  Population Tubulin-Different-Phenotype (%): 1% and 4%

Reference: ChEMBL document CHEMBL5724801, “EUbOPEN Chemogenomics Library - Multiplex” (2024)
